# Screening data as filed in PubChem BioAssay.
# SIAE inh: inhibitors of human sialic acid acetylesterase SIAE. 370,000 compounds, 0.69% hits. SIAE FP-Rh probe binding, fluorescence polarization. AID 1053197. inhibition, % at 9.66 µM. Q9HAT2;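 active = inhibition above a cutoff: mean of compounds within the control limits plus 3 SD of those, cut at about 17% in these data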;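 also: 0% = plate median of compound wells and 100% = probe without SIAE protein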
# ATG4B inh: blocks human ATG4B protease cleavage of LC3 substrate; Q9Y4P1; ATG4B cleavage of LC3-PLA2, NBD-HPC fluorescence, 1 h; inhibition, % at 8.33 µM; 340,000 compounds, 0.51% hits; AID 504462; in the data active = inhibition above about 40%
# Target sequence (Q9Y4P1 whole entry, looked up): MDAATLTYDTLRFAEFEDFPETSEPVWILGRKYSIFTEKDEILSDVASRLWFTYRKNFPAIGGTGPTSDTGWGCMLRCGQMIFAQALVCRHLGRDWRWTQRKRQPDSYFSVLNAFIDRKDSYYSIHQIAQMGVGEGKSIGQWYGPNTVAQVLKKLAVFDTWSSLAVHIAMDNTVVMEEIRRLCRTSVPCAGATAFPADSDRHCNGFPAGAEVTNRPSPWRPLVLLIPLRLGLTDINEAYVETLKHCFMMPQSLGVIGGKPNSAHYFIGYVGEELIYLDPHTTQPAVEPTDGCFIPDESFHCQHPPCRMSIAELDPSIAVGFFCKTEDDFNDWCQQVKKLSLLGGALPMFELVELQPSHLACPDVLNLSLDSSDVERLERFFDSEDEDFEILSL
# HTRA1 inh: HTRA1 (human) protease inhibition | inhibition, % at 5.96 µM | recombinant HTRA1, FP-rhodamine activity-based probe, fluorescence polarization | AID 504803 | 340,000 compounds, 0.5% hits | Q92743; in the data active = inhibition above about 36%;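 also: 0% = enzyme with DMSO and 100% = wells lacking enzyme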
# PRMT1 FP inh: PRMT1 (human) inhibition, primary screen; recombinant PRMT1, activity-based probe fluorescence polarization; inhibition, % at 2.79 µM; 370,000 compounds, 1.3% hits; AID 652257;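 active = inhibition above about 21% made by adding two undisclosed values, limit read from the data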
# TCR CD3 inh: human TCR-CD3 binding inhibition; TAMRA-labeled TCR probe fluorescence, biochemical; inhibition, % at 9.4 µM; 360,000 compounds, 0.37% hits;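 also: recombinant mutant TCR 2C K166C tagged with TAMRA read by polarization; 0% = receptor in buffer alone and 100% = receptor with positive control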
# mABHD4 FP: inhibits mouse alpha/beta hydrolase domain 4; Q8VD66; purified mABHD4, FP-Rh probe fluorescence polarization; inhibition, % at 8.92 µM; 370,000 compounds, 0.54% hits;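 active = inhibition exceeding the mean over every tested compound plus 3 SD, cut at about 30% in these data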;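 also: 0% = plate median of compound wells and 100% = S159A mutant with DMSO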
#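 System: mouse ABHD4 enzyme, wild type / Medium: HEPES pH 7.0, NaCl, Pluronic buffer / Reagent: FP-Rh activity-based fluorescent probe / Control set: S159A mutant high control, sample median low control / Detection: fluorescence polarization with parallel and perpendicular emission, 525/598 nm / Schedule: 45 min + 60 min at 25 °C / Compound dosing: 8.92 µM, single dose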
# BSA probe FL: counter-screen for TCR-CD3 interaction inhibitors: BSA probe; shares compounds with TCR CD3 inh; TAMRA-labeled BSA probe fluorescence counterscreen; 1,200 compounds, 10% hits; AID 652035; inhibition, % at 9.4 µM; in the data active = inhibition above about 23%;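 also: 0% = buffer low control and 100% = reference high control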
# TCR-CD3 conf: TCR-CD3 interaction inhibition, confirmation | shares compounds with TCR CD3 inh | TAMRA-labeled TCR probe fluorescence binding assay | inhibition, % at 9.4 µM | 1,200 compounds, 48% hits | AID 652036
# PRMT1 confirm: confirmation of human PRMT1 inhibitors; shares compounds with PRMT1 FP inh; recombinant His-PRMT1, activity-based probe fluorescence polarization; inhibition, % at 2.79 µM; 3,300 compounds, 42% hits; AID 687036;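 active = mean inhibition across replicates above the hit cutoff derived for the earlier primary screen, cut at about 22% in these data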
# mABHD4 conf: ABHD4 (mouse) inhibition, FP confirmation; shares compounds with mABHD4 FP; purified mABHD4, FP-Rh probe fluorescence polarization; inhibition, % at 8.92 µM; 1,800 compounds, 55% hits; AID 720658;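 active = mean inhibition across replicates above the hit cutoff set in the primary screen, cut at about 30% in these data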;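 also: 0% = wild-type ABHD4 with DMSO and 100% = catalytically dead S159A mutant with DMSO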
# SIAE confirm: confirmation of human SIAE inhibitors; shares compounds with SIAE inh; SIAE FP-Rh activity-based probe, fluorescence polarization; inhibition, % at 9.66 µM; 2,300 compounds, 13% hits;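 active = mean inhibition of the replicates above the hit cutoff set in the primary screen, cut at about 17% in these data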;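 also: 0% = SIAE with DMSO and probe and 100% = probe without SIAE; inhibitors lower polarization as more probe stays unbound to SIAE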
# Numbers without * were called inactive; nt = no result given. Most compounds without a hit are left out; they make up all but 2.9% or so of the library. Rule as the data show it, unless noted: active = inhibition above about 19%; inactive = the rest.
SMILES,SIAE inh,ATG4B inh,HTRA1 inh,PRMT1 FP inh,TCR CD3 inh,mABHD4 FP,BSA probe FL,TCR-CD3 conf,mABHD4 conf,SIAE confirm,others
CCOc1ccc(-n2c(SCC(=O)Nc3ccc(C(=O)O)cc3)nc3ccccc3c2=O)cc1,1,12,-9,-1,0,-13,nt,nt,nt,nt,
COc1cc(OC)c2cc(C(=O)N/N=C/c3cccc(OC)c3O)[nH]c2c1,12,-14,15,-3,24*,32*,-11,7,58*,nt,
COc1ccc(CNc2nc(=S)[nH]c3cc(OC)c(OC)cc23)cc1,2,-5,-5,3,-1,3,nt,nt,nt,nt,
CCCCCC(O)CCCC(=O)O (centres undefined),2,-1,3,-4,10,2,nt,nt,nt,nt,
CC(=Nc1ccc(O)cc1)c1sc2ccccc2c1O,2,-14,10,27*,8,39*,nt,nt,0,nt,PRMT1 confirm=13
Oc1cccc(CN2CCOCC2)c1O,3,5,27,33*,27*,42*,0,10,6,nt,PRMT1 confirm=9
COC(=O)c1ccc2c(c1)SC1=C(CCCC1=O)N2,19*,9,28,25*,37*,35*,76*,57*,32*,23*,
O=C(Cc1ccccc1)NNC(=S)NC(=O)c1cccnc1,17*,2,nt,0,27*,1,-6,21*,nt,2,
O=C(CC1SC(=O)N(c2ccccc2)C1=O)Nc1ccccc1 (centres undefined),26*,9,0,81*,-7,2,nt,nt,nt,1,PRMT1 confirm=93*
Cc1ccc(C(=O)NN2C(=O)CSC2=S)cc1,2,-7,-2,-2,-17,-103,nt,nt,nt,nt,
CC(=O)Nc1ccc(-c2csc(Nc3ccccn3)n2)cc1,-2,-11,7,-1,-4,9,nt,nt,nt,nt,
N#CCCN(CCC#N)C(=O)C1c2ccccc2Oc2ccccc21,67*,0,31,48*,124*,103*,11,8,2,3,
COC(=O)[C@]12C[C@H](CC(=O)NCC3CCCCC3)C(=O)N(CCc3ccc(OC)c(OC)c3)C1=C[C@H](C(C)(C)C)O[C@@H]2C,4,nt,nt,1,4,2,nt,nt,nt,nt,
O=C(NNC(=O)c1ccc2ccccc2c1O)Nc1ccc(F)cc1,26*,-3,4,-2,32*,7,-5,29*,nt,2,
Nc1ccc(N=Nc2ccccc2O)c(N)c1,8,0,nt,9,21*,39*,-11,8,40*,nt,
N#Cc1c(N2CCCC(O)C2)nc(N)c2c(N)nc3c(c12)CC(=O)N3C12CC3CC(CC(C3)C1)C2 (centres undefined),3,-8,33,10,-5,16,nt,nt,nt,nt,
Oc1[nH]c2ccccc2c1C=Nc1ccccc1,3,-5,5,3,1,3,nt,nt,nt,nt,
Cc1nn(C)c(C)c1N1C(=O)c2cccc3c(N)ccc(c23)C1=O,28*,-117,27,180*,49*,43*,57*,47*,39*,21*,
CCCCCCCCN1C(=O)[C@@H](CC(=O)N2CCCC2)C[C@@]2(C(=O)OC)C1=C[C@H](COCc1ccccc1)O[C@@H]2C,1,nt,nt,2,nt,1,nt,nt,nt,nt,
COc1cccc(OCC(=O)NNC(=O)c2ccc3ccccc3c2O)c1,19*,2,25,8,44*,23,-6,39*,nt,0,
C/C(=N\NC(=O)c1ccccc1O)C1C(=O)c2ccccc2C1=O,9,23,30,1,33*,46*,-17,42*,64*,nt,
CN(C)c1ccc(C=Cc2nccc3ccccc23)cc1,131*,nt,nt,139*,157*,112*,145*,88*,85*,20*,PRMT1 confirm=61*
Cc1cc(C(=O)N/N=C/c2cc(Cl)cc([N+](=O)[O-])c2O)c2ccccc2n1,7,26,7,8,36*,32*,-13,39*,37*,nt,
CN(CCC#N)C(=O)COC(=O)c1c2c(nc3ccccc13)/C(=C\c1ccco1)CC2,19*,-19,30,32*,34*,45*,-11,34*,-9,6,PRMT1 confirm=20
COc1ccc(-c2sc3ccc(OC)cc3c2C#CCCO)cc1,nt,-24,-55,nt,nt,nt,nt,nt,nt,nt,
SMILES,SIAE inh,ATG4B inh,HTRA1 inh,PRMT1 FP inh,TCR CD3 inh,mABHD4 FP,BSA probe FL,TCR-CD3 conf,mABHD4 conf,SIAE confirm,others
CC(C)OC(=O)Cn1c(=O)oc2ccccc21,nt,8,8,nt,nt,nt,nt,nt,nt,nt,
O=C(NCC1COc2ccccc2O1)c1ccc(NC(=O)c2cccc(F)c2)cc1 (centres undefined),-1,nt,nt,-2,nt,-3,nt,nt,nt,nt,
CCOC(=O)[C@@]12CCCC3=C1N(CCC3)C(=O)[C@H]2CC(=O)N1CCN(C(=O)c2ccco2)CC1,8,nt,nt,-1,nt,6,nt,nt,nt,nt,
CCC(CNc1cc(OC)cc2cccnc12)NC1CCCCC1 (centres undefined),48*,2,21,32*,126*,89*,17,14,26,12,
CCN(CC)S(=O)(=O)c1cccc(C(=O)N/N=C/c2ccc(O)c(O)c2O)c1,34*,35,34,27*,31*,42*,-14,29*,52*,-8,
O=C(CC1Nc2ccccc2NC1=O)Nc1cc(Cl)cc(Cl)c1 (centres undefined),-1,4,-12,1,-1,1,nt,nt,nt,nt,
O=C(N/N=C/c1cc(Br)cc(Br)c1O)c1cccc(N2CCCC2=O)c1,41*,3,18,0,37*,12,-14,48*,nt,20*,
O=c1cc(Br)c(O)c(Br)cc1Br,3,-1,14,35*,21*,31*,-2,5,18,nt,PRMT1 confirm=39*
COC(=O)C1=C(C)N(Cc2ccc(C)cc2)C(=O)/C1=C\c1cc(OC)c(OC)c(OC)c1,4,6,-10,-1,6,-3,nt,nt,nt,nt,
N/C(=N\OC(=O)c1ccccc1Cl)c1cccc([N+](=O)[O-])c1,5,5,2,1,4,0,nt,nt,nt,nt,
O=C(CSc1nnc(-c2ccccn2)n1Cc1ccco1)Nc1ccc(Oc2ccccc2)cc1,-11,nt,nt,-7,nt,-13,nt,nt,nt,nt,
NC1=NC(=O)/C(=C\c2ccco2)S1,13,1,18,63*,23*,31*,-5,17,12,nt,
O=C1NC(=O)C(c2ccccc2[N+](=O)[O-])=C1Nc1ccc(O)c(Cl)c1,19*,-6,27,14,20*,43*,-16,-3,3,-1,
CCCCCCCC(=O)N[C@H]1CC[C@@]23CCCN2C(=O)CCC[C@H]3[C@H]1CCC,5,nt,nt,3,nt,1,nt,nt,nt,nt,
